Test results taken from PMC5774851 (Journal of medicinal chemistry, 2016).

Assays:
[1] = system: Slc3a1 knockout male mice; assay: In vivo activity in genetic mouse model of cystinuria; conditions: 29.3 μmol/kg daily gavage for 4 weeks
Procedure, shortened: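 Male Slc3a1 knockout mice in groups of six or seven received test compound at 29.3 μmol/kg by daily oral gavage for 4 weeks. Seven controls got water only. Read-out was the fraction of mice in each group that formed stones.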

[2] = In situ AFM measurement of L-cystine crystal step velocities; conditions: aqueous 2 mM L-cystine; for V/V0 normalized step velocity @ 15 μM: 15 μM inhibitor; for V/V0 normalized step velocity @ 30 μM: 30 μM inhibitor; for V/V0 normalized step velocity @ 45 μM: 45 μM inhibitor
[3] = L-cystine diamides in mouse urine after oral dosing; type: in vivo; conditions: mice, daily gavage 29.3 μmol/kg, micromolar concentrations in urine
[4] = Chemical stability in pH 7.4 phosphate buffered saline at 37 °C by LC-MS; type: physicochemical
Procedure, shortened: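 Test compound incubated in pH 7.4 phosphate-buffered saline at 37 °C. Loss of parent compound followed over time by LC-MS, and half-life taken from its disappearance.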

[5] = system: Slc3a1 knockout male mice; conditions: knockout mouse model of cystinuria, previous study; cited from earlier work
[6] = Fluorescence assay
[7] = cited from earlier work

| Oral bioavailability (found in urine after oral dosing) [3] | half-life [4] [days] | Concentration of L-cystine in the supernatant in the absence of inhibitor ([6]; water, 25 °C, 72 h) | Structure (SMILES) | Effectiveness in preventing stone formation [1] | V/V0 normalized step velocity @ 15 μM [2] | V/V0 normalized step velocity @ 30 μM [2] | V/V0 normalized step velocity @ 45 μM [2] | Effect on stone size and stone burden [5] | Effect on the number of mice that formed stones [5] | Ratio (improvement in potency over the control CDME) ([6]; EC2x ratio vs CDME) | Reported equilibrium concentration of L-cystine [7] [mM] |
| --- | --- | --- | --- | --- | --- | --- | --- | --- | --- | --- | --- |
| orally bioavailable | 19.8 | – | Cl.Cl.N[C@@H](CSSC[C@H](N)C(=O)N1CCOCC1)C(=O)N1CCOCC1 [Compound 1a, L-Cystine bismorpholide] | ineffective | 0.44–0.65 | 0.34–0.58 | 0.29–0.53 | – | – | – | – |
| – | ~0.113 | – | COC(=O)[C@@H](N)CSSC[C@H](N)C(=O)OC [CDME, L-cystine dimethyl ester, reference compound] | – | 0.4–0.65 | 0.27–0.54 | 0.21–0.48 | effective in reducing stone size and stone burden | no effect | 1.0 | – |
| orally bioavailable | 46.2 | – | CN1CCN(C(=O)[C@@H](N)CSSC[C@H](N)C(=O)N2CCN(C)CC2)CC1.Cl.Cl.Cl.Cl [Compound 1b, L-cystine bis(N′-methylpiperazide)] | effective | 0.52–0.66 | 0.32–0.50 | 0.30–0.40 | – | – | – | – |
| – | – | approximately 1 mM | N[C@@H](CSSC[C@H](N)C(=O)O)C(=O)O [L-cystine] | – | – | – | – | – | – | – | 0.7 |
